Calls of active or inactive are those of the source. The calls are words filed in the database; no cut-off is given here.
How the values were obtained:
Format in all cases: cell-based
[1] = target: G-protein coupled receptor 55 (Homo sapiens) (UniProt Q9Y2T6); test: Inverse agonist activity at GPR55 in human MDA-MB-468 cells assessed as reduction in cell viability at 5 uM treated 30 mins after 10 uM GPR55 selective antagonist CID16020046 treatment followed by incubation for 24 hrs by MTT assay
How it was run: (§1)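 Cells pretreated with GPR55 antagonist CID16020046 for 30 min before test compound addition; proliferation compared against DMSO-treated cells.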

[2] = target: G-protein coupled receptor 55 (Homo sapiens) (UniProt Q9Y2T6); test: Inverse agonist activity at GPR55 in human MDA-MB-468 cells assessed as reduction in cell viability at 5 uM incubated for 24 hrs by MTT assay
[3] = target: G-protein coupled receptor 55 (Homo sapiens) (UniProt Q9Y2T6); test: Inverse agonist activity at GPR55 in human MDA-MB-231 cells assessed as reduction in cell viability at 5 uM incubated for 24 hrs by MTT assay
MCF-10A = test: Cytotoxicity in human MCF10A cells assessed as reduction in cell viability incubated for 24 hrs by MTT assay
How it was run: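 EC50 from MTT viability after 24 h exposure; values in micromolar, mean of triplicate (n = 3) determinations. MCF10A described as […]; MDA-MB-231 noted as GPR55-overexpressing.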

[4] = target: G-protein coupled receptor 55 (Homo sapiens) (UniProt Q9Y2T6); test: Inverse agonist activity at GPR55 in human MCF7 cells assessed as reduction in cell viability at 5 uM treated 30 mins after 10 uM GPR55 selective antagonist CID16020046 treatment followed by incubation for 24 hrs by MTT assay; how it was run: as §1
[5] = target: G-protein coupled receptor 55 (Homo sapiens) (UniProt Q9Y2T6); test: Inverse agonist activity at GPR55 in human T47D cells assessed as reduction in cell viability at 5 uM incubated for 24 hrs by MTT assay
[6] = target: G-protein coupled receptor 55 (Homo sapiens) (UniProt Q9Y2T6); test: Inverse agonist activity at GPR55 in human MCF7 cells assessed as reduction in cell viability at 5 uM incubated for 24 hrs by MTT assay
[7] = target: G-protein coupled receptor 55 (Homo sapiens) (UniProt Q9Y2T6); test: Inverse agonist activity at GPR55 in human T47D cells assessed as reduction in cell viability at 5 uM treated 30 mins after 10 uM GPR55 selective antagonist CID16020046 treatment followed by incubation for 24 hrs by MTT assay
[8] = target: G-protein coupled receptor 55 (Homo sapiens) (UniProt Q9Y2T6); test: Inverse agonist activity at GPR55 in human MDA-MB-231 cells assessed as reduction in cell viability at 5 uM treated 30 mins after 10 uM GPR55 selective antagonist CID16020046 treatment followed by incubation for 24 hrs by MTT assay; how it was run: as §1
[9] = Cytotoxicity in human PBMC assessed as cell viability at 100 uM incubated for 24 to 48 hrs hrs by trypan blue dye exclusion assay; settings: PBMC (peripheral blood mononuclear cells), read-out: Activity
How it was run: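 Peripheral blood mononuclear cells exposed at 100 μM for 24 or 48 h; viability scored by trypan blue dye exclusion, reported as percent viable cells.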

G-protein coupled receptor 55 (Homo sapiens), sequence (Q9Y2T6 whole entry): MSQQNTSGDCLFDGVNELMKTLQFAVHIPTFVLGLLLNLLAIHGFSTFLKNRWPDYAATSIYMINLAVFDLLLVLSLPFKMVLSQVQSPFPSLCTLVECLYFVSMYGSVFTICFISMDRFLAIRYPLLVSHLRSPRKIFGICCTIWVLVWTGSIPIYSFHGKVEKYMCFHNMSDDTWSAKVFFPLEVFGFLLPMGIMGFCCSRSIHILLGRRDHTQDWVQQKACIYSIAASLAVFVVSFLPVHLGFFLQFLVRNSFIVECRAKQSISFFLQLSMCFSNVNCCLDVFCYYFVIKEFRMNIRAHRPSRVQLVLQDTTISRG

Compound | Activity [1] | Activity [2] | Activity [3] | EC50 (MCF-10A) [µM] | Activity [4] | Activity [5] | Activity [6] | Activity [7] | Activity [8] | viability at 100 µM [9] [%]
O=C1C(Cl)=C(N2CCOCC2)C(=O)c2c(O)ccc(O)c21 | inactive | Active | Active | 3.7 | inactive | inactive | Active | inactive | inactive | 70
O=C1C(Cl)=C(N2CCCCC2)C(=O)c2c(O)ccc(O)c21 | – | – | – | 2.5 | – | – | – | – | – | 65
